Usually ED50 stands for the dose at which the effect has come halfway, by size or by number of responders.

Experimental findings from ChEMBL document CHEMBL1125014, “Synthesis and structure-activity relationships of new 9-N-alkyl derivatives of 9(S)-erythromycylamine” (1990) are described below.

The subject of assay [1] is Haemophilus influenzae. The assay is described as follows: MIC value was measured against haemophilus influenzae. It counts as functional. The method, boiled down:
(§1)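 Susceptibility determined by standard agar-dilution method against a panel of bacterial strains.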

In assay [2] the test system is Haemophilus influenzae. The experiment in a line: MIC value was measured against haemophilus influenzae CL. It is filed as functional.
The subject of assay [3] is Staphylococcus aureus. The experiment in a line: Effective dose against mice infected with Staphylococcus aureus after peroral administration (in vivo). The following applies: in Mus musculus, po. It is filed as functional.
Assay [4] deals with Streptococcus pneumoniae. The experiment in a line: Effective dose against mice infected with streptococcus pneumoniae after peroral administration (in vivo). It counts as functional. The following applies: in Mus musculus, po.
For assay [5], the system named is Streptococcus pyogenes. The assay is described as follows: Effective dose against mice infected with streptococcus pyogenes after peroral administration (in vivo). It counts as functional. To be noted: in Mus musculus, po.
Assay [6] concerns Streptococcus pneumoniae. The experiment in a line: MIC value measured against streptococcus pneumoniae Park1. It counts as functional.
Assay [7] relates to Staphylococcus aureus. The experiment in a line: MIC value measured against staphylococcus aureus X1. It counts as functional.
For assay [8], the system named is Staphylococcus epidermidis. The experiment in a line: MIC value was measured against staphylococcus epidermidis. It counts as functional. The method in brief:
as §1

Assay [9] concerns Streptococcus pyogenes. The experiment in a line: MIC value measured against streptococcus pyogenes C203. It is filed as functional.
Another assay deals with Enterococcus faecalis. The experiment in a line: MIC value was measured against streptococcus faecalis X66. It is filed as functional. The method, boiled down: as §1
Assay [10] has as its system Staphylococcus epidermidis. The assay is described as follows: microbe, parasite or virus in culture. It is filed as functional.
Assay [11] has as its system Streptococcus pneumoniae. The assay is described as follows: MIC value was measured against streptococcus pneumoniae park1.
Assay [12] deals with Mus musculus. The experiment in a line: ED50 value was measured against staphylococcus aureus after sc administration in mice (in vivo, in experiment 1). It is filed as functional. The method in brief:
(§2)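 Infected mice were dosed orally or subcutaneously at 1 and 5 h postinfection, 0.25 mL of antibiotic solution in 10% aqueous ethanol per dose. Tartaric acid was added where needed for solubility. Several dose concentrations were tested to give the ED50.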

Assay [13] has as its system Mus musculus. The experiment in a line: ED50 value was measured against staphylococcus aureus infection in mice (in vivo, in experiment 1). It is filed as functional. The method in brief:
as §2

In assay [14] the test system is Mus musculus. The assay is described as follows: ED50 value was measured against streptococcus pneumoniae after po administration in mice (in vivo, in experiment 1). It is filed as functional. The method in brief:
as §2

Assay [15] has as its system Mus musculus. The assay is described as follows: ED50 value was measured against streptococcus pneumoniae after sc administration in mice (in vivo, in experiment 1). It counts as functional. The method in brief:
as §2

Assay [16] relates to Mus musculus. The experiment in a line: ED50 value was measured against streptococcus pyogenes after po administration in mice (in vivo, in experiment 1). It is filed as functional. The method in brief:
as §2

For assay [17], the system named is Mus musculus. The assay is described as follows: ED50 value was measured against streptococcus pyogenes after sc administration in mice (in vivo, in experiment 1). It counts as functional. The method, boiled down:
as §2

In brackets after ≈: the same amount, converted by molar mass.

With `CCC(CC)CN[C@@H]1[C@H](C)[C@@H](O)[C@](C)(O)[C@@H](CC)OC(=O)[C@H](C)[C@@H](OC2CC(C)(OC)C(O)C(C)O2)[C@H](C)[C@@H](OC2OC(C)CC(N(C)C)C2O)[C@](C)(O)C[C@H]1C` (stereo partly drawn), the MIC in the assay on Haemophilus influenzae [1] worked out at 2 µg/mL (≈ 2.44 µM); against Haemophilus influenzae [2] it was 2 µg/mL (≈ 2.44 µM); against Streptococcus pneumoniae [6], 0.015 µg/mL (≈ 0.0183 µM); against Staphylococcus aureus [7], 0.5 µg/mL (≈ 0.61 µM); in assay [8], 0.5 µg/mL (≈ 0.61 µM); in the assay with Streptococcus pyogenes [9], 0.015 µg/mL (≈ 0.0183 µM). The figures for the ED50 with Staphylococcus aureus [3], in the assay on Streptococcus pneumoniae [4] and in the assay with Streptococcus pyogenes [5] were 22 mg/kg, 17 mg/kg and 10 mg/kg, respectively.

Turning to `CC[C@H]1OC(=O)[C@H](C)[C@@H](OC2CC(C)(OC)C(O)C(C)O2)[C@H](C)[C@@H](OC2OC(C)CC(N(C)C)C2O)[C@](C)(O)C[C@@H](C)[C@H](NCC2CC=CCC2)[C@H](C)[C@@H](O)[C@]1(C)O` (stereo partly drawn), the MIC with Haemophilus influenzae [2] was 4 µg/mL (≈ 4.82 µM); against Staphylococcus aureus [7] it was 1 µg/mL (≈ 1.21 µM); in the assay on Enterococcus faecalis, 0.25 µg/mL (≈ 0.302 µM); against Streptococcus pyogenes [9], 0.06 µg/mL (≈ 0.0724 µM); in [10], 0.25 µg/mL (≈ 0.302 µM); in the assay on Streptococcus pneumoniae [11], 0.008 µg/mL (≈ 0.00965 µM). Besides, the ED50 was determined as 20 mg/kg in the assay with Staphylococcus aureus [3], 9 mg/kg in the assay with Streptococcus pneumoniae [4] and 15 mg/kg with Streptococcus pyogenes [5].

For the compound `CC[C@H]1OC(=O)[C@H](C)[C@@H](OC2CC(C)(OC)C(O)C(C)O2)[C@H](C)[C@@H](OC2OC(C)CC(N(C)C)C2O)[C@](C)(O)C[C@@H](C)[C@H](NCCOCCOC)[C@H](C)[C@@H](O)[C@]1(C)O` (stereo partly drawn), the MIC amounted to 2 µg/mL (≈ 2.39 µM) in the assay on Haemophilus influenzae [1]; 2 µg/mL (≈ 2.39 µM) in the assay on Haemophilus influenzae [2]; 0.015 µg/mL (≈ 0.0179 µM) in the assay with Streptococcus pneumoniae [6]; 1 µg/mL (≈ 1.19 µM) against Staphylococcus aureus [7]; 0.12 µg/mL (≈ 0.143 µM) against Streptococcus pyogenes [9]; 1 µg/mL (≈ 1.19 µM) in assay [10]. In addition, the ED50 with Staphylococcus aureus [3] worked out at 22 mg/kg; in the assay with Streptococcus pneumoniae [4], 23 mg/kg; in the assay on Streptococcus pyogenes [5] it was 27 mg/kg; in the assay on Mus musculus [12], 3.8 mg/kg; in the assay with Mus musculus [13], 78 mg/kg; in the assay on Mus musculus [14], 43 mg/kg. The ED50 is 1.4 mg/kg with Mus musculus [15], 37 mg/kg in the assay on Mus musculus [16] and 5.3 mg/kg in the assay on Mus musculus [17].
